Reference: ChEMBL document CHEMBL2062460, “Disubstituted thiourea derivatives and their activity on CNS: synthesis and biological evaluation” (Eur J Med Chem, 2012)
≈ marks a conversion by molar mass, not a printed value. Calls of active or inactive are those of the source. No cut-off for these calls is given here.

What was measured:
[1] = Cytotoxicity against human MT4 cells after 96 hrs by MTT assay; format: cell-based
[2] = system: Bacillus subtilis; test: Antibacterial activity against Bacillus subtilis ATCC 6633 at 400 ug/disc after 18 hrs by disc diffusion method; format: functional; conditions: ATCC 6633, 18 h, read-out: DIZ
Procedure, shortened: (§1)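 Disc diffusion per CLSI on Mueller–Hinton II agar; 9 mm paper discs loaded from methanol or DMSO solutions to 400 µg per disc, dried; growth inhibition zone diameter read after 18 h at 35 °C.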

[3] = system: Staphylococcus epidermidis; test: Antibacterial activity against Staphylococcus epidermidis ATCC 12228 at 400 ug/disc after 18 hrs by disc diffusion method; format: functional; procedure, shortened: as §1
[4] = system: Enterococcus hirae; test: Antibacterial activity against Enterococcus hirae ATCC 10541 at 400 ug/disc after 18 hrs by disc diffusion method; format: functional; procedure, shortened: as §1
[5] = system: Staphylococcus aureus; test: Antibacterial activity against Staphylococcus aureus NCTC 4163 at 400 ug/disc after 18 hrs by disc diffusion method; format: functional; procedure, shortened: as §1
[6] = system: Staphylococcus aureus; test: Antibacterial activity against Staphylococcus aureus ATCC 25923 at 400 ug/disc after 18 hrs by disc diffusion method; format: functional; procedure, shortened: as §1
[7] = system: Staphylococcus aureus; test: Antibacterial activity against Staphylococcus aureus ATCC 6538 at 400 ug/disc after 18 hrs by disc diffusion method; format: functional; procedure, shortened: as §1
[8] = system: Staphylococcus aureus; test: Antibacterial activity against Staphylococcus aureus ATCC 29213 at 400 ug/disc after 18 hrs by disc diffusion method; format: functional; procedure, shortened: as §1
[9] = system: Bacillus cereus; test: Antibacterial activity against Bacillus cereus ATCC 11778 at 400 ug/disc after 18 hrs by disc diffusion method; format: functional; procedure, shortened: as §1
[10] = system: Micrococcus luteus; test: Antibacterial activity against Micrococcus luteus ATCC 9341 at 400 ug/disc after 18 hrs by disc diffusion method; format: functional; procedure, shortened: as §1
[11] = system: Micrococcus luteus; test: Antibacterial activity against Micrococcus luteus ATCC 10240 at 400 ug/disc after 18 hrs by disc diffusion method; format: functional; conditions: ATCC 10240, 18 h, read-out: DIZ; procedure, shortened: as §1
[12] = system: Escherichia coli; test: Antibacterial activity against Escherichia coli ATCC 10538 at 400 ug/disc after 18 hrs by disc diffusion method; format: functional, organism-based; procedure, shortened: as §1
[13] = system: Escherichia coli; test: Antibacterial activity against Escherichia coli ATCC 25922 at 400 ug/disc after 18 hrs by disc diffusion method; format: functional, organism-based; procedure, shortened: as §1
[14] = system: Escherichia coli; test: Antibacterial activity against Escherichia coli NCTC 8196 at 400 ug/disc after 18 hrs by disc diffusion method; format: functional, organism-based; procedure, shortened: as §1
[15] = system: Proteus vulgaris; test: Antibacterial activity against Proteus vulgaris NCTC 4635 at 400 ug/disc after 18 hrs by disc diffusion method; format: functional, organism-based; procedure, shortened: as §1
[16] = system: Pseudomonas aeruginosa; test: Antibacterial activity against Pseudomonas aeruginosa ATCC 15442 at 400 ug/disc after 18 hrs by disc diffusion method; format: functional, organism-based; procedure, shortened: as §1
[17] = system: Pseudomonas aeruginosa; test: Antibacterial activity against Pseudomonas aeruginosa NCTC 6749 at 400 ug/disc after 18 hrs by disc diffusion method; format: functional, organism-based; procedure, shortened: as §1
[18] = system: Pseudomonas aeruginosa; test: Antibacterial activity against Pseudomonas aeruginosa ATCC 27853 at 400 ug/disc after 18 hrs by disc diffusion method; format: functional, organism-based; procedure, shortened: as §1
[19] = system: Bordetella bronchiseptica; test: Antibacterial activity against Bordetella bronchiseptica ATCC 4617 at 400 ug/disc after 18 hrs by disc diffusion method; format: functional, organism-based; procedure, shortened: as §1
[20] = system: Candida albicans; test: Antifungal activity against Candida albicans ATCC 10231 at 400 ug/disc after 18 hrs by disc diffusion method; format: functional, organism-based
Procedure, shortened: (§2)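 Yeasts tested by disc diffusion (CLSI) on RPMI agar with 2% glucose; 9 mm paper discs bearing 400 µg compound from methanol or DMSO solution; inhibition zone diameter read after 18 h at 35 °C.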

[21] = system: Candida albicans; test: Antifungal activity against Candida albicans ATCC 90028 at 400 ug/disc after 18 hrs by disc diffusion method; format: functional, organism-based; procedure, shortened: as §2
[22] = system: Candida parapsilosis; test: Antifungal activity against Candida parapsilosis ATCC 22019 at 400 ug/disc after 18 hrs by disc diffusion method; format: functional, organism-based; procedure, shortened: as §2
[23] = system: Human immunodeficiency virus 1; test: Antiviral activity against HIV1 infected in human MT4 cells assessed as virus-induced cytopathogenicity after 4 days by MTT assay; format: functional, organism-based; conditions: Human immunodeficiency virus 1, MT4, 96 h
[24] = system: Staphylococcus epidermidis; test: Antibacterial activity against methicillin-resistant Staphylococcus epidermidis clinical isolate 311/08 after 18 hrs by twofold serial agar dilution technique; format: functional; conditions: clinical isolate 311/08, 18 h
Procedure, shortened: (§3)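 Clinical isolates came from patients in Warsaw Medical University Hospitals and were classed as methicillin-susceptible or -resistant. MIC was determined by twofold serial agar dilution on Mueller–Hinton II agar (CLSI), 3.125–400 µg/mL in agar, with compounds in methanol or DMSO. Inoculum was 10^4 CFU/mL and plates were read after 18 h at 35 °C.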

[25] = system: Staphylococcus epidermidis; test: Antibacterial activity against methicillin-resistant Staphylococcus epidermidis clinical isolate 315/08 after 18 hrs by twofold serial agar dilution technique; format: functional; conditions: clinical isolate 315/08, 18 h; procedure, shortened: as §3
[26] = system: Staphylococcus epidermidis; test: Antibacterial activity against methicillin-resistant Staphylococcus epidermidis clinical isolate 316/08 after 18 hrs by twofold serial agar dilution technique; format: functional; conditions: clinical isolate 316/08, 18 h; procedure, shortened: as §3
[27] = system: Staphylococcus epidermidis; test: Antibacterial activity against methicillin-resistant Staphylococcus epidermidis clinical isolate 317/08 after 18 hrs by twofold serial agar dilution technique; format: functional; conditions: clinical isolate 317/08, 18 h; procedure, shortened: as §3
[28] = system: Staphylococcus epidermidis; test: Antibacterial activity against methicillin-resistant Staphylococcus epidermidis clinical isolate 318/08 after 18 hrs by twofold serial agar dilution technique; format: functional; conditions: clinical isolate 318/08, 18 h; procedure, shortened: as §3
[29] = system: Staphylococcus epidermidis; test: Antibacterial activity against methicillin-resistant Staphylococcus epidermidis clinical isolate 340/09 after 18 hrs by twofold serial agar dilution technique; format: functional; conditions: clinical isolate 340/09, 18 h; procedure, shortened: as §3
[30] = system: Staphylococcus epidermidis; test: Antibacterial activity against methicillin-resistant Staphylococcus epidermidis clinical isolate 341/09 after 18 hrs by twofold serial agar dilution technique; format: functional; conditions: clinical isolate 341/09, 18 h; procedure, shortened: as §3
[31] = system: Staphylococcus epidermidis; test: Antibacterial activity against methicillin-resistant Staphylococcus epidermidis clinical isolate 342/09 after 18 hrs by twofold serial agar dilution technique; format: functional; conditions: clinical isolate 342/09, 18 h; procedure, shortened: as §3
[32] = system: Staphylococcus epidermidis; test: Antibacterial activity against methicillin-resistant Staphylococcus epidermidis clinical isolate 343/09 after 18 hrs by twofold serial agar dilution technique; format: functional; conditions: clinical isolate 343/09, 18 h; procedure, shortened: as §3
[33] = system: Staphylococcus epidermidis; test: Antibacterial activity against methicillin-resistant Staphylococcus epidermidis clinical isolate 377/09 after 18 hrs by twofold serial agar dilution technique; format: functional; conditions: clinical isolate 377/09, 18 h; procedure, shortened: as §3
[34] = system: Mus musculus; test: Toxicity in Albino Swiss mouse assessed as locomotor activity administered at doses equivalent to 0.1 ED50, ip measured after 1 hr for 30 mins; format: organism-based; conditions: in vivo
Procedure, shortened: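 Spontaneous locomotor activity of single male Albino Swiss mice in photoresistor actometers (two light beams), beam crossings recorded for 30 min, starting 60 min after i.p. compound in 0.5% methylcellulose.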

[35] = system: Mus musculus; test: Toxicity in Albino Swiss mouse assessed as effect on amphetamine-induced hyperactivity administered at doses equivalent to 0.1 ED50, ip; format: organism-based; conditions: in vivo
Procedure, shortened: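 Compound i.p. in 0.5% methylcellulose 60 min before test; amphetamine 5 mg/kg s.c. 30 min before test; single mice in photoresistor actometers, light-beam crossings counted for 30 min.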

[36] = system: Mus musculus; test: Antinociceptive activity in Albino Swiss mouse administered at doses equivalent to 0.025 to 0.1 ED50, ip; format: functional, organism-based
[37] = system: Mus musculus; test: Toxicity in Albino Swiss mouse assessed as motor coordination administered at doses equivalent to 0.1 ED50, ip by chimney test; format: organism-based; conditions: in vivo
[38] = system: Mus musculus; test: Toxicity in Albino Swiss mouse assessed as motor coordination administered at doses equivalent to 0.1 ED50, ip by rota rod test; format: organism-based; conditions: in vivo
[39] = system: Mus musculus; test: Anticonvulsant activity in Albino Swiss mouse assessed as protection against pentylenetetrazole-induced severity of clonic or tonic seizures administered at doses equivalent to 0.1 ED50, ip; format: functional, organism-based
[40] = system: Mus musculus; test: Anticonvulsant activity in Albino Swiss mouse assessed as protection against pentylenetetrazole-induced mortality administered at doses equivalent to 0.1 ED50, ip; format: functional, organism-based
[41] = system: Mus musculus; test: Reduction of 5-hydroxytryptophan-induced head twitch in Albino Swiss mouse administered at doses equivalent to 0.1 ED50, ip; format: functional, organism-based
[42] = system: Mus musculus; test: Reduction of body temperature in normothermic Albino Swiss mouse administered at doses equivalent to 0.1 ED50, ip measured in rectum by thermistor thermometer analysis; format: ADME, organism-based; conditions: in vivo

| SMILES | CC50 at 96 h [1] [µM] | zone of inhibition at 400 µg/disc [2] [mm] | diameter of the inhibition zone (DIZ) [3] | diameter of the inhibition zone (DIZ) [4] | diameter of the inhibition zone (DIZ) [5] | diameter of the inhibition zone (DIZ) [6] | diameter of the inhibition zone (DIZ) [7] | diameter of the inhibition zone (DIZ) [8] | diameter of the inhibition zone (DIZ) [9] | zone of inhibition at 400 µg/disc [11] [mm] | diameter of the inhibition zone (DIZ) [12] | diameter of the inhibition zone (DIZ) [13] | diameter of the inhibition zone (DIZ) [14] | diameter of the inhibition zone (DIZ) [15] | diameter of the inhibition zone (DIZ) [16] | diameter of the inhibition zone (DIZ) [17] | diameter of the inhibition zone (DIZ) [18] | diameter of the inhibition zone (DIZ) [19] | diameter of the inhibition zone (DIZ) [20] | EC50 [23] [µM] | further results |
| --- | --- | --- | --- | --- | --- | --- | --- | --- | --- | --- | --- | --- | --- | --- | --- | --- | --- | --- | --- | --- | --- |
| O=C1Nc2ccc(Cl)cc2[C@@](C#CC2CC2)(C(F)(F)F)O1 [EFAVIRENZ] | 37 | – | – | – | – | – | – | – | – | – | – | – | – | – | – | – | – | – | – | – | – |
| Cc1ccc(NC(=S)Nc2nc[nH]n2)cc1 | 59 | 13 | inactive | inactive | inactive | inactive | inactive | inactive | inactive | 12 | inactive | inactive | inactive | inactive | inactive | inactive | inactive | inactive | inactive | > 50 | diameter of the inhibition zone (DIZ) [10]: inactive; diameter of the inhibition zone (DIZ) [21]: inactive; diameter of the inhibition zone (DIZ) [22]: inactive |
| Nc1ncnn1/C(S)=N/C1CCCCC1 | > 100 | – | – | – | – | – | – | – | – | – | – | – | – | – | – | – | – | – | – | > 100 | MIC [24]: 25 mg/L (≈ 111 µM); MIC [25]: 12.5 mg/L (≈ 55.5 µM); MIC [26]: 25 mg/L (≈ 111 µM); MIC [27]: 25 mg/L (≈ 111 µM); MIC [28]: 12.5 mg/L (≈ 55.5 µM); MIC [29]: 12.5 mg/L (≈ 55.5 µM); MIC [30]: 25 mg/L (≈ 111 µM); MIC [31]: 25 mg/L (≈ 111 µM); MIC [32]: 12.5 mg/L (≈ 55.5 µM); MIC [33]: 25 mg/L (≈ 111 µM) |
| S=C(Nc1cccc(Br)c1)Nc1nc[nH]n1 | 50 | 16 | inactive | inactive | inactive | inactive | inactive | inactive | inactive | 14 | inactive | inactive | inactive | inactive | inactive | inactive | inactive | inactive | inactive | > 50 | Activity [34]: Non-toxic; Activity [35]: Non-toxic; Activity [36]: Active; Activity [37]: Non-toxic; Activity [38]: Non-toxic; Activity [39]: inactive; Activity [40]: inactive; Activity [41]: Active; Activity [42]: Toxic; zone of inhibition at 400 µg/disc ([10]; ATCC 9341, 18 h, read-out: DIZ): 15 mm; diameter of the inhibition zone (DIZ) [21]: inactive; diameter of the inhibition zone (DIZ) [22]: inactive |
